Measured values from ChEMBL document CHEMBL4321820, “Identification and Optimization of Mechanism-Based Fluoroallylamine Inhibitors of Lysyl Oxidase-like 2/3” (J Med Chem, 2019).
Active and inactive are the calls of the source. No cut-off for these calls is given here.

Tests used:
[1] = Time during which plasma concentration exceed invitro IC50 for recombinant human LOXL2 in BALB/c mouse administered with (Z)-Ethyl1-(4-Amino-2-fluorobut-2-en-1-yl)-3-(3-(N,N-dimethylsulfamoyl)phenyl)-2-methyl-1H-indole-5-carboxylate Hydrochloride at 20 mg/kg, po administered via gavage by HPLC-MS/MS analysis; type: ADME, organism-based; conditions: in vivo
Mus musculus [2] = experiment: Antifibrotic activity in CCl4-induced BALB/c mouse model of liver fibrosis assessed as liver fibrosis area at 50 mg/kg, po administered for 6 weeks by picro-sirius red staining based microscopy; type: functional, organism-based
Method in brief: (§1)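 Female BALB/c mice given CCl4 i.p. (1 mL/kg of 25% CCl4 in olive oil) twice weekly for 6 weeks; sacrificed 48 h after last dose. Test articles oral, once daily: prophylactic weeks 1-6 or therapeutic weeks 4-6; imatinib control 50 mg/kg daily weeks 1-6. One formalin-fixed liver lobe stained for Picro Sirius Red and α-SMA; fibrotic area as % of total liver area; mean ± SEM, one-way ANOVA with Dunnett's test.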

Mus musculus [3] = experiment: Effect on plasma ALT level in CCl4-induced BALB/c mouse model of liver fibrosis at 50 mg/kg, po administered for 6 weeks; type: ADME, organism-based; conditions: in vivo, 1008 h
Method in brief: (§2)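 CCl4 liver fibrosis in female BALB/c mice: CCl4 i.p. (1 mL/kg 25% in olive oil) twice weekly for 6 weeks, sacrifice 48 h after final injection. Oral once-daily dosing weeks 1-6 or weeks 4-6; imatinib 50 mg/kg daily weeks 1-6. ALT and AST measured in plasma.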

Mus musculus [4] = experiment: Effect on plasma AST level in CCl4-induced BALB/c mouse model of liver fibrosis at 50 mg/kg, po administered for 6 weeks; type: ADME, organism-based; conditions: in vivo, 1008 h; method in brief: as §2
Mus musculus [5] = experiment: Antifibrotic activity in bleomycin-induced C57BL/6 mouse model of lung fibrosis assessed as reduction in Ashcroft score at 50 mg/kg, ip administered on day 7 to 27 and measured on day 28 by H and E staining based microscopy; type: functional; conditions: C57BL/6, ip
Method in brief: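 Female C57BL/6 mice, 6-8 weeks old, under isoflurane received intranasal bleomycin sulphate 0.05 U/mouse in PBS; controls got PBS. Once-daily i.p. treatment days 7-27, n=12/group; imatinib 50 mg/kg i.p. as comparator. Sacrifice at day 28; lung fibrosis scored by Ashcroft score.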

Mus musculus [6] = experiment: Antifibrotic activity in CCl4-induced BALB/c mouse model of liver fibrosis assessed as reduction in liver fibrosis area at 50 mg/kg, po administered for 6 weeks by alpha-SMA staining based microscopy; type: functional, organism-based; method in brief: as §1

Structure (SMILES) | T>IC50 [1] [h] | inhibition (Mus musculus [2]) | Activity (Mus musculus [3]) | Activity (Mus musculus [4]) | inhibition in vivo at 50 mg/kg (Mus musculus [5]) [%] | inhibition (Mus musculus [6])
Cc1c(-c2cccc(S(=O)(=O)N(C)C)c2)c2cc(C(=O)O)ccc2n1C/C(F)=C/CN | > 6 |  |  |  |  | 
Cc1ccc(NC(=O)c2ccc(CN3CCN(C)CC3)cc2)cc1Nc1nccc(-c2cccnc2)n1 [IMATINIB] |  | inactive | Non-Toxic | Non-Toxic | 50 to 70 | Active
